The list shows a part of the results. Values without a mark were called inactive.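 Rule for the calls: active = mean inhibition of triplicate wells above the hit cutoff set in the primary screen (cut at about 17% in these data); inactive = the rest.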

This assay concerns the target Neuropeptide Y receptor type 2 (Homo sapiens) (UniProt P49146). As to the kind of experiment: blockers of human NPY-Y2 signalling – HEK293-CNG cells, membrane potential fluorescence, triplicate, confirmation (AID 1257).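 Note: 0% = DMSO with NPY challenge and 100% = BIIE0246 high control.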 The note with it: HEK293 NPY-Y2 CNG channel, at 2.8 µM, hits give high values. A digest of the protocol: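 System – HEK293 cells expressing NPY-Y2 receptor and CNG channel · Also added – NPY 8 nM plus isoproterenol 1 µM, Ro 20-1724 25 µM · Compound dosing – single nominal compound dose of 2.8 µM · Incubation – 60 min NPY incubation, room temperature · Technique – voltage-sensitive dye fluorescence · Measure – 30-min to baseline fluorescence ratio, control-normalized · Repeats – three replicates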

Sequence of Neuropeptide Y receptor type 2 (Homo sapiens) (P49146 whole entry, looked up): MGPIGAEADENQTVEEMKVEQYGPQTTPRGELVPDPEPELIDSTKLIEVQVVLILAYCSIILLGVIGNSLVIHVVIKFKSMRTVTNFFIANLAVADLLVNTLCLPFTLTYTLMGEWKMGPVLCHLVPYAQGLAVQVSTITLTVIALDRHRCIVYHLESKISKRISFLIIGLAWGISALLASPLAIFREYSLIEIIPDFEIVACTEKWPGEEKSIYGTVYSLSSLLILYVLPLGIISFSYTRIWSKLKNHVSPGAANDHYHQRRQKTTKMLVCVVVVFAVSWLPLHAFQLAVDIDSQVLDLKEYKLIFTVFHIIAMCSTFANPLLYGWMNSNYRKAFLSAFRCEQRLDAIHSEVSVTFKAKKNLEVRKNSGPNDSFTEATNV

For `O=C(COC(=O)c1ccccc1)Nc1ccc(Cl)cc1C(=O)c1ccccc1`, the inhibition was 15.9%.

For orientation: inhibition means the change of the read-out against control, counted positive when it falls.

The record behind these values is PubChem BioAssay AID1257 (The Scripps Research Institute Molecular Screening Center, 2008).
